According to paper PMC10957407 (Food Chemistry: X, 2024):
Converted amounts (≈) assume the structure as drawn.

Assays:
[1] = system: 1-F12; test: icELISA with mAb 1-F12; format: binding, Balb/c mice; conditions: for CR: CR%=IC50 6-GG/IC50 test compound x100%
Summary of the method: (§1)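 Ascites-derived mAbs (caprylic acid–ammonium sulfate purified) from female Balb/c mice immunized with hapten–BSA. Plates coated with hapten–OVA in carbonate buffer (0.5 mol L−1, pH 9.6), blocked with 5% skim milk, washed with PBST, and detected with goat anti-mouse IgG-HRP; reaction stopped with 2 mol L−1 H2SO4. Analyte stocks (1 mg/mL, 70% methanol) were diluted in 10% methanol-PBS. IC50 values were fitted, and cross-reactivity was calculated for capsaicinoids, gingerol derivatives and eight other compounds.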

[2] = system: 1-G12; test: icELISA with mAb 1-G12; format: binding, Balb/c mice; conditions: for CR: CR%=IC50 6-GG/IC50 test compound x100%
Summary of the method: as §1

[3] = system: 1-D6; test: icELISA with mAb 1-D6; format: binding, Balb/c mice; conditions: for CR: CR%=IC50 6-GG/IC50 test compound x100%
Summary of the method: as §1

[4] = system: 2-LD2; test: icELISA with mAb 2-LD2; format: binding
[5] = system: 3-LD3; test: icELISA with mAb 3-LD3; format: binding
[6] = system: 4-AT4; test: icELISA with mAb 4-AT4; format: binding
[7] = system: 5-3H1; test: icELISA with mAb 5-3H1; format: binding
[8] = system: 5-D8; test: icELISA with mAb 5-D8; format: binding
[9] = system: 6-AT6; test: icELISA with mAb 6-AT6; format: binding
[10] = mAb 1-F12, specific evaluation (Table 1, Fig. 3B)
[11] = mAb 1-G12, specific evaluation (Table 1, Fig. 3D)
[12] = mAb 1-D6, specific evaluation (Table 1, Fig. 3C)
[13] = coating antigen Hapten 1-OVA, mAb 1-F12
[14] = coating antigen Hapten 2-OVA, mAb 1-F12
[15] = coating antigen Hapten 3-OVA, mAb 1-F12
[16] = coating antigen Hapten 4-OVA, mAb 1-F12
[17] = coating antigen Hapten 5-OVA, mAb 1-F12 (optimal combination)
[18] = coating antigen Hapten 6-OVA, mAb 1-F12
[19] = coating antigen Hapten 1-OVA, mAb 1-G12
[20] = coating antigen Hapten 2-OVA, mAb 1-G12
[21] = coating antigen Hapten 3-OVA, mAb 1-G12
[22] = coating antigen Hapten 4-OVA, mAb 1-G12
[23] = coating antigen Hapten 5-OVA, mAb 1-G12
[24] = coating antigen Hapten 6-OVA, mAb 1-G12
[25] = coating antigen Hapten 1-OVA, mAb 1-D6
[26] = coating antigen Hapten 2-OVA, mAb 1-D6
[27] = coating antigen Hapten 3-OVA, mAb 1-D6
[28] = coating antigen Hapten 4-OVA, mAb 1-D6
[29] = coating antigen Hapten 5-OVA, mAb 1-D6
[30] = coating antigen Hapten 6-OVA, mAb 1-D6

With `COc1cccc(CNC(=O)CC#N)c1` [2-Cyano-N-(3-methoxybenzyl) acetamide] the IC50 [1, 10] was greater than 4 µg/mL, the CR ([1]; mAb 1-F12) was less than 12.66% and the IC50 [2, 11] was greater than 4 µg/mL. The CR ([2]; mAb 1-G12) was less than 14.01%, the IC50 [3, 12] was greater than 4 µg/mL and the CR ([3]; mAb 1-D6) was less than 1.48%.

`CCCCCCCC(=O)CCc1cc(OC)c(O)c(C(=O)O)c1` [2-hydroxy-3-methoxy-5-(3-oxodecyl) benzoic acid] was tested, and the IC50 [1, 10] was greater than 4 µg/mL, the CR ([1]; mAb 1-F12) was less than 12.66% and the IC50 [2, 11] was greater than 4 µg/mL. The CR ([2]; mAb 1-G12) was less than 14.01%, the IC50 [3, 12] was 1.9528 µg/mL (≈ 6.06 µM) and the CR ([3]; mAb 1-D6) was 3.03%.

For `COc1cc(CCC(=O)O)ccc1O` [3-(4-Hydroxy-3-methoxyphenyl) propionic Acid], the IC50 [1, 10] was greater than 4 µg/mL, the CR ([1]; mAb 1-F12) was less than 12.66% and the IC50 [2, 11] was greater than 4 µg/mL. For the same compound, the CR ([2]; mAb 1-G12) was less than 14.01%, the IC50 [3, 12] was 2.17533 µg/mL (≈ 11.1 µM) and the CR ([3]; mAb 1-D6) was 2.72%.

Work on `COc1cc(CNC(=O)CCCC/C=C/C(C)C)ccc1O` [CPC, Capsaicin] yielded an IC50 [1, 13] of 0.58442 µg/mL (≈ 1.91 µM), an IC50 [1, 14] greater than 4 µg/mL and an IC50 [1, 15] greater than 4 µg/mL. For the same compound, the IC50 [1, 16] was 0.79654 µg/mL (≈ 2.61 µM), the IC50 [1, 17] was 0.48151 µg/mL and the IC50 [1, 18] was 1.35443 µg/mL (≈ 4.43 µM). For the same compound, the CR ([1]; mAb 1-F12) was 86.62%, the IC50 [2, 19] was 1.22906 µg/mL (≈ 4.02 µM) and the IC50 [2, 20] was greater than 4 µg/mL. It also gave an IC50 [2, 21] greater than 4 µg/mL, an IC50 [2, 22] of 0.83506 µg/mL (≈ 2.73 µM) and an IC50 [2, 23] of 0.33939 µg/mL (≈ 1.11 µM). For the same compound, the IC50 [2, 24] was 0.66185 µg/mL (≈ 2.17 µM), the IC50 [2, 11] was 1.22906 µg/mL (≈ 4.02 µM) and the CR ([2]; mAb 1-G12) was 45.61%. It also gave an IC50 [3, 25] greater than 4 µg/mL, an IC50 [3, 26] greater than 4 µg/mL and an IC50 [3, 27] greater than 4 µg/mL. For the same compound, the IC50 [3, 28] was 0.91716 µg/mL (≈ 3 µM), the IC50 [3, 29] was 0.93917 µg/mL (≈ 3.08 µM) and the IC50 [3, 30] was 0.26434 µg/mL (≈ 0.866 µM). The IC50 [3, 12] was greater than 4 µg/mL, the CR ([3]; mAb 1-D6) was less than 1.48% and the IC50 ([4]; coating antigen Hapten 1-OVA) was 0.11875 µg/mL (≈ 0.389 µM). It also gave an IC50 ([4]; coating antigen Hapten 2-OVA) of 0.00961 µg/mL (≈ 0.0315 µM), an IC50 ([4]; coating antigen Hapten 3-OVA) of 0.01715 µg/mL (≈ 0.0562 µM) and an IC50 ([4]; coating antigen Hapten 4-OVA) of 0.00119 µg/mL (≈ 0.0039 µM). It also gave an IC50 ([5]; coating antigen Hapten 2-OVA) of 0.01016 µg/mL (≈ 0.0333 µM), an IC50 ([5]; coating antigen Hapten 3-OVA) of 0.03008 µg/mL (≈ 0.0985 µM) and an IC50 ([5]; coating antigen Hapten 4-OVA) of 0.00387 µg/mL (≈ 0.0127 µM). The IC50 ([6]; coating antigen Hapten 1-OVA) was 0.00502 µg/mL (≈ 0.0164 µM), the IC50 ([6]; coating antigen Hapten 2-OVA) was 0.13283 µg/mL (≈ 0.435 µM) and the IC50 ([6]; coating antigen Hapten 3-OVA) was 0.27036 µg/mL (≈ 0.885 µM). It also gave an IC50 ([6]; coating antigen Hapten 4-OVA) of 0.00651 µg/mL (≈ 0.0213 µM), an IC50 ([6]; coating antigen Hapten 5-OVA) of 0.00379 µg/mL (≈ 0.0124 µM) and an IC50 ([7]; coating antigen Hapten 1-OVA) of 1.15967 µg/mL (≈ 3.8 µM). The IC50 ([7]; coating antigen Hapten 2-OVA) was 0.547 µg/mL (≈ 1.79 µM), the IC50 ([7]; coating antigen Hapten 3-OVA) was 0.79417 µg/mL (≈ 2.6 µM) and the IC50 ([7]; coating antigen Hapten 4-OVA) was 0.02586 µg/mL (≈ 0.0847 µM). For the same compound, the IC50 ([7]; coating antigen Hapten 5-OVA) was 0.10327 µg/mL (≈ 0.338 µM), the IC50 ([8]; coating antigen Hapten 1-OVA) was 0.03987 µg/mL (≈ 0.131 µM) and the IC50 ([8]; coating antigen Hapten 2-OVA) was 0.54041 µg/mL (≈ 1.77 µM). It also gave an IC50 ([8]; coating antigen Hapten 3-OVA) of 0.56457 µg/mL (≈ 1.85 µM), an IC50 ([8]; coating antigen Hapten 4-OVA) of 0.02878 µg/mL (≈ 0.0942 µM) and an IC50 ([8]; coating antigen Hapten 5-OVA) of 0.04559 µg/mL (≈ 0.149 µM). For the same compound, the IC50 ([9]; coating antigen Hapten 1-OVA) was greater than 4 µg/mL, the IC50 ([9]; coating antigen Hapten 2-OVA) was greater than 4 µg/mL and the IC50 ([9]; coating antigen Hapten 3-OVA) was greater than 4 µg/mL. For the same compound, the IC50 ([9]; coating antigen Hapten 4-OVA) was greater than 4 µg/mL, the IC50 ([9]; coating antigen Hapten 5-OVA) was greater than 4 µg/mL and the IC50 ([9]; coating antigen Hapten 6-OVA) was greater than 4 µg/mL.

For `COc1cc(CNC(=O)CCCCCCC(C)C)ccc1O` [DCPC, dihydrocapsaicin], the IC50 [1, 13] was 0.55714 µg/mL (≈ 1.81 µM), the IC50 [1, 14] was greater than 4 µg/mL and the IC50 [1, 15] was greater than 4 µg/mL. For the same compound, the IC50 [1, 16] was 0.41585 µg/mL (≈ 1.35 µM), the IC50 [1, 17] was 0.14358 µg/mL and the IC50 [1, 18] was 0.8841 µg/mL (≈ 2.88 µM). It also gave an IC50 [1, 10] of 0.55714 µg/mL (≈ 1.81 µM), a CR ([1]; mAb 1-F12) of 90.86% and an IC50 [2, 19] of 0.70085 µg/mL (≈ 2.28 µM). The IC50 [2, 20] was greater than 4 µg/mL, the IC50 [2, 21] was greater than 4 µg/mL and the IC50 [2, 22] was 0.72469 µg/mL (≈ 2.36 µM). The IC50 [2, 23] was 0.37358 µg/mL (≈ 1.22 µM), the IC50 [2, 24] was 0.35151 µg/mL (≈ 1.14 µM) and the IC50 [2, 11] was 0.70085 µg/mL (≈ 2.28 µM). For the same compound, the CR ([2]; mAb 1-G12) was 79.99%, the IC50 [3, 25] was 0.96982 µg/mL (≈ 3.15 µM) and the IC50 [3, 26] was greater than 4 µg/mL. The IC50 [3, 27] was greater than 4 µg/mL, the IC50 [3, 28] was 0.70128 µg/mL (≈ 2.28 µM) and the IC50 [3, 29] was 0.58873 µg/mL (≈ 1.91 µM). The IC50 [3, 30] was 0.16792 µg/mL (≈ 0.546 µM), the IC50 [3, 12] was 0.96982 µg/mL (≈ 3.15 µM) and the CR ([3]; mAb 1-D6) was 6.10%. It also gave an IC50 ([4]; coating antigen Hapten 1-OVA) of 0.00947 µg/mL (≈ 0.0308 µM), an IC50 ([4]; coating antigen Hapten 2-OVA) of 0.00485 µg/mL (≈ 0.0158 µM) and an IC50 ([4]; coating antigen Hapten 3-OVA) of 0.00154 µg/mL (≈ 0.00501 µM). It also gave an IC50 ([4]; coating antigen Hapten 4-OVA) of 0.00073 µg/mL (≈ 0.00237 µM), an IC50 ([5]; coating antigen Hapten 2-OVA) of 0.00124 µg/mL (≈ 0.00403 µM) and an IC50 ([5]; coating antigen Hapten 3-OVA) of 0.00062 µg/mL (≈ 0.00202 µM). For the same compound, the IC50 ([5]; coating antigen Hapten 4-OVA) was 0.00184 µg/mL (≈ 0.00599 µM), the IC50 ([6]; coating antigen Hapten 1-OVA) was 0.00581 µg/mL (≈ 0.0189 µM) and the IC50 ([6]; coating antigen Hapten 2-OVA) was 0.05733 µg/mL (≈ 0.186 µM). For the same compound, the IC50 ([6]; coating antigen Hapten 3-OVA) was 0.25387 µg/mL (≈ 0.826 µM), the IC50 ([6]; coating antigen Hapten 4-OVA) was 0.01068 µg/mL (≈ 0.0347 µM) and the IC50 ([6]; coating antigen Hapten 5-OVA) was 0.00313 µg/mL (≈ 0.0102 µM). It also gave an IC50 ([7]; coating antigen Hapten 1-OVA) of 0.01598 µg/mL (≈ 0.052 µM), an IC50 ([7]; coating antigen Hapten 2-OVA) of 0.10263 µg/mL (≈ 0.334 µM) and an IC50 ([7]; coating antigen Hapten 3-OVA) of 0.25386 µg/mL (≈ 0.826 µM). The IC50 ([7]; coating antigen Hapten 4-OVA) was 0.01135 µg/mL (≈ 0.0369 µM), the IC50 ([7]; coating antigen Hapten 5-OVA) was 0.03124 µg/mL (≈ 0.102 µM) and the IC50 ([8]; coating antigen Hapten 1-OVA) was 0.00582 µg/mL (≈ 0.0189 µM). It also gave an IC50 ([8]; coating antigen Hapten 2-OVA) of 0.16652 µg/mL (≈ 0.542 µM), an IC50 ([8]; coating antigen Hapten 3-OVA) of 0.05575 µg/mL (≈ 0.181 µM) and an IC50 ([8]; coating antigen Hapten 4-OVA) of 0.0109 µg/mL (≈ 0.0355 µM). It also gave an IC50 ([8]; coating antigen Hapten 5-OVA) of 0.01319 µg/mL (≈ 0.0429 µM), an IC50 ([9]; coating antigen Hapten 1-OVA) greater than 4 µg/mL and an IC50 ([9]; coating antigen Hapten 2-OVA) greater than 4 µg/mL. It also gave an IC50 ([9]; coating antigen Hapten 3-OVA) greater than 4 µg/mL, an IC50 ([9]; coating antigen Hapten 4-OVA) greater than 4 µg/mL and an IC50 ([9]; coating antigen Hapten 5-OVA) of 1.46054 µg/mL (≈ 4.75 µM). It also gave an IC50 ([9]; coating antigen Hapten 6-OVA) greater than 4 µg/mL.
